Bioassay records deposited in PubChem BioAssay by several laboratories.
TROY NFkB inh: TROY signaling inhibition; hit rate 0.98% among 360,000; inhibition, % at 10 µM; AID 1347056; Q293 LMP1-TROYcd NF-kB luciferase reporter, 4 h;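 active = compounds whose plate-normalised and pattern-corrected inhibition of the luciferase reporter signal at the single screening dose is 50% or more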
CaV13 ICDI inh: Primary screen for inhibitors of IQ motif and Ca2+-dependent inactivation inhibitor domain binding in CACNA1D, Förster resonance energy transfer in living cells, … | HEK cells, CFP/YFP FRET ICDI-IQ, plate reader, 10 min; percent FRET-ratio fall versus neutral wells | inhibition, % at 12.3 µM | hit rate 0.098% among 340,000;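 active = mean replicate inhibition of at least 30% and at least 1% of replicates passing that level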
LGR2 inh: Drosophila LGR2 receptor signaling inhibition. hit rate 0.35% among 380,000. inhibition, % at 9.99 µM. HEK293 LGR2, CRE-luciferase, bursicon-stimulated, 4 h;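 active = drop in luminescence signal, shown as inhibition above about 50% in the replicate tests, limit read from the data, passing the limit was not always enough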;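 also: agonist challenge used bursicon conditioned medium at about half maximal strength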
XiGFP reactiv: activators of X-chromosome reactivation in mouse fibroblasts | XiGFP mouse fibroblasts, % GFP-positive cells imaging, 3 d; cells co-treated with 5-aza-dC sensitizer; scaled so ellipticine positive control = 100% | activation, % at 7.58 µM | hit rate 0.055% among 360,000 | AID 743238;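 active = mean normalized replicate activation at least 10% and every replicate at or above 10%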
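assay system = SV40-immortalized XiGFP fibroblast cells, line 68-5-11 | buffer or medium = DMEM plus 5-aza-dC sensitizer | doses = single-point pinned compound dosing | times = 3-day compound exposure, then 15 min fixation at room temperature | benchmarks = positive control ellipticine, 6 µM final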
TWEAK-Fn14 inh: inhibitors of TWEAK-Fn14 interaction signaling; TWEAK-stimulated Fn14 reporter cells, luciferase luminescence, 8 h; inhibition, % at 10 µM; hit rate 2% among 360,000; in the data active = inhibition above about 50%
A number is an active result; – = inactive; · = no result shown; ! = not confirmed by another sample. An excerpt weighted towards active compounds, which were near 2% of everything screened.

SMILES | TROY NFkB inh | CaV13 ICDI inh | LGR2 inh | XiGFP reactiv | TWEAK-Fn14 inh
C[C@@H]1CN([C@H](C)CO)C(=O)c2cc(NS(C)(=O)=O)ccc2O[C@H]1CN(C)S(=O)(=O)c1ccccc1 | · | · | – | – | ·
Cc1ccc2nc(NC(=O)c3ccccc3F)sc2c1 | – | – | – | – | 69
CCCCn1c(=O)[nH]c(=O)c2c1nc(Cn1ncc(Cl)c(Cl)c1=O)n2CCC | 70.8 | – | – | – | 93.8
Cc1cc(C)n(-c2ccc(C(=O)Nc3ccc(C)c(S(=O)(=O)N(C)C)c3)cc2)n1 | – | – | – | – | 53
COC(=O)C1=CN(CC2CCCO2)C=C(C(=O)OC)C1c1cccc(O)c1 (configuration not stated) | – | 82.6 | – | – | –
CC(=O)N1CCc2cc(S(=O)(=O)C(C)CC(=O)NCc3ccco3)ccc21 (configuration not stated) | – | – | 56 | – | –
C(=N\Nc1nc(-c2ccccc2)cs1)/c1ccncc1 | – | – | – | – | –
C[C@H]1CN([C@@H](C)CO)C(=O)Cc2cc(NS(=O)(=O)c3cn(C)cn3)ccc2O[C@H]1CN(C)CC1CCCCC1 | · | · | – | – | ·
Cc1csc(NC(=O)CCc2c(C)nc3cc(-c4ccc(Cl)cc4)nn3c2C)n1 | – | – | – | – | 62
COc1ccc(S(=O)(=O)Nc2ccc3c(c2)C(=O)N([C@@H](C)CO)C[C@H](C)[C@H](CN(C)S(=O)(=O)c2ccccc2)OCCCC[C@H](C)O3)cc1 | · | · | – | – | ·
CCC(=O)N1CCC2(CC1)CN(S(C)(=O)=O)[C@@H](CO)c1[nH]c3cc(OC)ccc3c12 | · | · | – | – | ·
COc1cc([C@@H]2[C@H]3CN(C)CC=C3C(C#N)=C(N)C2(C#N)C#N)cc2c1OCO2 | 60! | – | – | – | 63!
COc1ccc(NC(=O)Nc2ccc3c(c2)[C@@H]2C[C@H](CC(=O)NCC4CC4)O[C@@H](CO)[C@@H]2O3)cc1 | · | · | – | – | ·
CCN(CC)c1ccc(Nc2nc(N3CCOCC3)c3ccccc3n2)cc1 | – | – | · | · | 54
Cc1cc(/C=C2/C(=O)NN(c3ccccc3)C2=O)c(C)n1-c1cccc(O)c1 | 81 | – | – | – | 92
CC(C)CC#Cc1ccc([C@@H]2[C@H](CO)N3CCCCN(C(=O)c4ccc5c(c4)OCO5)C[C@@H]23)cc1 | · | · | – | – | ·
CN(C)c1ccc(/C=C(\Cl)c2nc3ccccc3s2)cc1 | 73.1 | · | · | · | 91.5
CNS(=O)(=O)c1cccc(C(=O)OCc2cc(=O)oc3c(C)c(O)ccc23)c1 | 50.6 | – | – | – | –
O=C(Nc1ccccc1)N1C[C@H]2[C@@H](c3ccccc31)[C@H](CO)N2C(=O)c1ccccc1F | · | · | – | – | ·
Cc1ccc(S(=O)(=O)N(C)C[C@@H]2Oc3ccc(NC(=O)NC4CCCCC4)cc3CC(=O)N([C@H](C)CO)C[C@@H]2C)cc1 | · | · | – | – | ·
CC(C)NC(=O)N1CC2(C1)[C@H](c1ccccc1)[C@H](CO)N2C(=O)C1CCC1 | · | · | – | – | ·
O=C(Nc1ccc(-c2cn3ccsc3n2)cc1)C1COc2ccccc2O1 (configuration not stated) | 57 | · | · | · | –
COc1ccccc1-c1noc(-c2ccncc2)n1 | – | · | – | · | –
CCOc1ccc(C(=O)SC2=NCCS2)cc1 | – | – | · | · | 63.1
O=C(C[C@@H]1CC[C@H]2[C@@H](COC[C@H](O)CN2Cc2cccc(C(F)(F)F)c2)O1)NCCc1ccccc1 | · | · | – | – | ·
SMILES | TROY NFkB inh | CaV13 ICDI inh | LGR2 inh | XiGFP reactiv | TWEAK-Fn14 inh
Cc1noc(C)c1S(=O)(=O)Nc1ccc2c(c1)C(=O)N([C@H](C)CO)C[C@@H](C)[C@H](CN(C)C(=O)Nc1ccc(F)cc1)OCCCC[C@H](C)O2 | · | · | – | – | ·
CCc1ccc(/C(C)=N/NC(=O)CNC(=O)/C=C/c2ccco2)cc1 | – | · | · | · | 66
COc1ccc(C(C)=O)cc1CSc1nnc(C)s1 | – | · | · | · | –
Cc1cccc(Cn2nnc3c2C(=O)c2ccccc2C3=O)c1 | – | – | · | · | –
Cc1ccc(NC(=O)C2CCN(S(=O)(=O)c3cc([N+](=O)[O-])ccc3Cl)CC2)nc1 | – | – | – | – | –
O=C1N[C@H](Cc2ccccc2)COCc2cn(nn2)CC[C@H]1Cc1cccc(Cl)c1 | · | · | · | – | ·
C[C@H]1CN([C@@H](C)CO)S(=O)(=O)c2ccc(C3=CCCCC3)cc2O[C@@H]1CN(C)S(=O)(=O)c1cn(C)cn1 | · | · | – | – | ·
O=C(Oc1c(Cl)cc(Cl)c2cccnc12)c1ccco1 | 58 | · | · | · | 86
Cn1ncc2c(N3CCN(c4ccc(Cl)c(Cl)c4)CC3)ncnc21 | – | – | – | – | 85.2
CCN(CC)C(=O)c1ccc2nc([C@H]3C[C@H](O)[C@@H](CO)O3)[nH]c2c1 | – | – | – | – | –
CCOC(=O)c1ccc(NC(=O)Cn2ncc(Cl)c(Cl)c2=O)cc1 | 75 | – | – | – | 99
CN(C)/C=N/C(=S)Nc1ccc(F)cc1 | · | · | · | · | 88
CCCNC(=O)C[C@H]1CC[C@H]2[C@@H](COc3ccc(NC(=O)c4ccno4)cc3C(=O)N2C)O1 | · | · | – | – | ·
O=C(Nc1ccc(-c2nc3cccnc3s2)cc1)C1CCCO1 (configuration not stated) | 60 | – | 90 | – | 99
Cc1ccc(S(=O)(=O)c2nc(Nc3ccccc3)sc2Cl)cc1 | 54 | – | – | – | –
C[C@@H]1CN([C@H](C)CO)C(=O)c2cccc(NC(=O)c3nc4ccccc4s3)c2O[C@@H]1CN(C)Cc1ccncc1 | · | · | – | – | ·
O=C(O)c1ccc(NC2=C(Cl)C(=O)c3ccccc3C2=O)cc1 | – | – | – | – | –
Cc1csc(NC(=O)CSc2nsc(SCC(=O)Nc3nc(C)cs3)c2C#N)n1 | 57 | – | · | · | –
NC(=O)c1ccsc1NC(=O)COC(=O)/C=C/c1ccc([N+](=O)[O-])cc1 | – | – | – | – | –
O=C(Nc1cc(Sc2ccccn2)cc([N+](=O)[O-])c1)c1ccc(Cl)cc1 | – | – | · | · | 64.9
CC(=O)N1CC2(C1)[C@H](c1ccccc1)[C@@H](CO)N2C(=O)c1ccncc1 | · | · | – | – | ·
C[C@@H]1CN([C@@H](C)CO)C(=O)c2cc(NC(=O)CCCCCC(=O)Nc3ccccc3N)ccc2O[C@@H]1CN(C)C(=O)Nc1ccc(C(F)(F)F)cc1 | · | · | – | – | ·
O=C1/C(=C\c2ccccn2)SC(=S)N1c1ccc(S(=O)(=O)Nc2nccs2)cc1 | – | – | – | – | –
CN(C)S(=O)(=O)Oc1ccc(C(=O)Nc2cccc(Cl)c2)cc1 | – | – | – | – | –
COCC#Cc1ccc2c(c1)O[C@@H](CN(C)S(=O)(=O)c1cccc(OC)c1)[C@H](C)CN([C@H](C)CO)S2(=O)=O | · | · | – | – | ·
COc1ccc(C(=O)SC2=NCCS2)cc1 | – | – | – | · | 53.6
CNC(=O)/C(C#N)=c1\s/c(=C/C(=O)OC)c(=O)n1-c1ccccc1 | – | – | · | · | –
